Bounds are passed on as bounds.

In data set [1] the target is Human immunodeficiency virus type 1 reverse transcriptase (Human immunodeficiency virus 1) (UniProt Q72547).
Data set [2] in a line: Cytotoxicity against human MT4 cells assessed as induction of cell death by MTT method. The class given is cell-based. The procedure, abridged: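 Mock-infected MT-4 cells exposed to a range of drug concentrations. Viability read by MTT colorimetry at day 5. […] Top concentration was limited where compound precipitated in the culture medium. Means of at least two experiments.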
A general note: Tetrazolium assays rely on reduction of a dye to a coloured formazan, in cell work by metabolically active cells.

Data set [3] relates to Human immunodeficiency virus 1. The data set is described as follows: Fold resistance, ratio of EC50 for HIV-1 harboring NNTRI-resistant reverse transcriptase Y181C mutant infected in human MT4 cells to EC50 for wild type HIV-1 NL4-3 infected in human MT4 cells. The format is functional. The procedure, abridged: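 MT-4 cells infected with HIV-1 mutant (K103N or Y181C) or wild-type NL4-3, with drug present. […] Fold resistance is the mutant EC50 divided by the wild-type NL4-3 EC50. EC50 values are means of at least two experiments.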

In data set [4] the test system is Human immunodeficiency virus 1. The data set is described as follows: Fold resistance, ratio of EC50 for HIV-1 harboring NNTRI-resistant reverse transcriptase K103N mutant infected in human MT4 cells to EC50 for wild type HIV-1 NL4-3 infected in human MT4 cells. The class given is functional.
For data set [5], the system named is Human immunodeficiency virus 1. As to the kind of experiment: Fold resistance, ratio of ID50 for HIV-1 recombinant NNTRI-resistant reverse transcriptase K103N mutant to ID50 for wild type HIV-1 recombinant reverse transcriptase. The procedure, abridged:
(§1)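 Recombinant wt or mutant HIV-1 RT, purified to >95%, at 2-4 nM. RNA-dependent DNA polymerase activity with 0.5 µg poly(rA)/oligo(dT)10:1 (0.3 µM 3'-OH ends), 10 µM [3H]-dTTP and 8% final DMSO. Incorporation was sampled at 2-min intervals. ID50 came from fitting to a fully non-competitive model. Ratio is ID50 mutant/ID50 wt. Means of at least three experiments.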

Data set [6] deals with Human immunodeficiency virus 1. The data set is described as follows: Antiviral activity against HIV-1 harboring NNTRI-resistant reverse transcriptase Y188L mutant infected in human MT4 cells assessed as inhibition of virus-induced cytopathic effect by MTT method. The class given is functional, organism-based. Particulars: Human immunodeficiency virus 1, MT4. The procedure, abridged: (§2)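 MT-4 lymphoid cells infected with HIV-1 carrying RT K103N, Y181C or Y188L, with a range of drug concentrations present. Viable cells counted by MTT colorimetric assay at day 5 post-infection. […] Highest concentration tested was limited by precipitation in culture medium. Means of at least two experiments.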
(Protection from cytopathic effect is a common read-out in antiviral testing.)

The subject of data set [7] is Human immunodeficiency virus 1. The data set is described as follows: Fold resistance, ratio of ID50 for HIV-1 recombinant NNTRI-resistant reverse transcriptase L100I mutant to ID50 for wild type HIV-1 recombinant reverse transcriptase. The procedure, abridged:
as §1

Data set [8] relates to Human immunodeficiency virus type 1 reverse transcriptase (Human immunodeficiency virus 1), Q72547 [L100I].
Data set [9] relates to Human immunodeficiency virus type 1 reverse transcriptase (Human immunodeficiency virus 1), Q72547 [Y181I].
The subject of data set [10] is Human immunodeficiency virus 1. As to the kind of experiment: Antiviral activity against HIV-1 harboring NNTRI-resistant reverse transcriptase Y181C mutant infected in human MT4 cells assessed as inhibition of virus-induced cytopathic effect by MTT method. The class given is functional, organism-based. The note with it: Human immunodeficiency virus 1, MT4. The procedure, abridged: as §2

Data set [11] relates to Human immunodeficiency virus 1. The data set is described as follows: Fold resistance, ratio of ID50 for HIV-1 recombinant NNTRI-resistant reverse transcriptase Y181I mutant to ID50 for wild type HIV-1 recombinant reverse transcriptase. The procedure, abridged:
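RNA-dependent DNA polymerase activity with 0.5 µg poly(rA)/oligo(dT)10:1 (0.3 µM 3'-OH ends), 10 µM [3H]-dTTP and 8% final DMSO. Incorporation was sampled at 2-min intervals. ID50 came from fitting to a fully non-competitive model. Means of at least three experiments.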

Data set [12] can be described thus: Selectivity index, ratio of CC50 for human MT4 cells to EC50 for wild type HIV-1 NL4-3 infected in human MT4 cells. The class given is toxicity, cell-based. Particulars: read-out: Ratio CC50/EC50. The procedure, abridged: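 Ratio of CC50 to EC50, both from MTT readings in MT-4 cells at day 5. CC50 was taken in mock-infected cells and EC50 in cells infected with wild-type NL4-3. Values are means of at least two experiments.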

Data set [13] relates to Human immunodeficiency virus type 1 reverse transcriptase (Human immunodeficiency virus 1), Q72547 [K103N].
For data set [14], the system named is Human immunodeficiency virus 1. The data set is described as follows: Ratio of efavirenz EC50 to compound EC50 for wild type HIV-1 NL4-3 infected in human MT4 cells. The class given is functional.
For data set [15], the system named is Human immunodeficiency virus 1. The data set is described as follows: Antiviral activity against HIV-1 harboring NNTRI-resistant reverse transcriptase K103N mutant infected in human MT4 cells assessed as inhibition of virus-induced cytopathic effect by MTT method. The format is functional, organism-based. Particulars: Human immunodeficiency virus 1, MT4.
Data set [16] relates to Human immunodeficiency virus 1. As to the kind of experiment: Antiviral activity against wild type HIV-1 NL4-3 infected in human MT4 cells assessed as inhibition of virus-induced cytopathic effect by MTT method. The class given is functional, organism-based. Particulars: Human immunodeficiency virus 1, NL4-3, MT4. The procedure, abridged: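 MT-4 lymphoid cells infected with wild-type HIV-1 NL4-3 while exposed to a range of drug concentrations. Viable cells counted by tetrazolium (MTT) colorimetry at day 5 post-infection. Means of at least two experiments.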

In data set [17] the test system is Human immunodeficiency virus 1. As to the kind of experiment: Fold resistance, ratio of EC50 for HIV-1 harboring NNTRI-resistant reverse transcriptase Y188L mutant infected in human MT4 cells to EC50 for wild type HIV-1 NL4-3 infected in human MT4 cells. The class given is functional. The procedure, abridged: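 HIV-1 NL4-3 (wt) or Y188L mutant infection of MT-4 cells across a range of drug concentrations. Viable cells were counted by MTT at day 5 post-infection. […] Fold resistance is mutant EC50 over wt EC50. Means of at least two experiments.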

In general, CC50 refers to the concentration giving 50% cytotoxicity. What is called EC50 is the midpoint of the concentration-response curve. In the case of `Cc1c(C(C)c2c(F)cccc2F)nc(SC2CCCC2)[nH]c1=O` (racemic), the ID50 in data set [1] was 5 nM; in [8], 0.3 µM; in data set [9] it was 0.9 µM; in data set [13] it was 0.03 µM. For the same compound, in data set [2], the CC50 is greater than 3000 nM. Besides, the “Ratio EC50” value in [3] turned out to be 100; in data set [4] it was 230. The Ratio in data set [5] is 6; in [7] it was 60; in data set [11] it was 180. The EC50 was greater than 3000 nM in data set [6] and 100 nM in data set [10]. In addition, in [12], the selectivity ratio is greater than 3000.

As for `CCCSc1nc(C(C)c2c(F)cccc2Cl)c(C)c(=O)[nH]1` (racemic), the ID50 in data set [1] turned out to be 0.9 nM; in [8] it was 0.09 µM; in data set [13] it was 1.5 µM. Also, the CC50 in data set [2] is greater than 1500 nM. In addition, the “Ratio EC50” value in data set [3] turned out to be 5200; in data set [4], 7000; in data set [14] it was 140. Further, the EC50 in data set [6] is greater than 1500 nM; in [10], 260 nM; in data set [15], 350 nM; in data set [16], 0.05 nM. The selectivity ratio in data set [12] is greater than 30000.

Consider `CCCCSc1nc(C(C)c2c(F)cccc2Cl)c(C)c(=O)[nH]1` (racemic), for which the ID50 in data set [1] was determined as 3 nM; in data set [8], 0.156 µM; in data set [13], 0.93 µM. Besides, in data set [2], the CC50 is greater than 1500 nM. Also, the “Ratio EC50” value is 2067 in [3], 2200 in data set [4] and 23 in [14]. The values for the Ratio in [5], in [7] and in data set [11] were 310, 52 and 20000, respectively. Moreover, the EC50 in data set [6] is greater than 1500 nM; in data set [10], 620 nM; in data set [15], 660 nM; in [16] it was 0.3 nM. Also, the selectivity ratio in data set [12] is greater than 5000.

For the compound `Cc1c(C(C)c2c(F)cccc2Cl)nc(SC2CCCC2)[nH]c1=O` (racemic), the ID50 in data set [1] was determined as 11 nM; in [8] it was 0.12 µM; in data set [13] it was 1.3 µM. Also, the CC50 in data set [2] was greater than 15000 nM. Moreover, the “Ratio EC50” value stood at 7667 in data set [3], 3100 in [4], 230 in data set [14] and 96667 in data set [17]. For the same compound, the EC50 was found to be 2900 nM in data set [6], 230 nM in data set [10], 93 nM in data set [15] and 0.03 nM in [16]. Besides, the selectivity ratio in data set [12] was greater than 500000.

For the origin of these results see ChEMBL document CHEMBL3286172, “Exploring the role of 2-chloro-6-fluoro substitution in 2-alkylthio-6-benzyl-5-alkylpyrimidin-4(3H)-ones: effects in HIV-1-infected cells and in HIV-1 reverse transcriptase enzymes” (J Med Chem, 2014).
